The source of these data is the EternaBench riboswitch data.

This data set concerns MS2 coat protein. Description: apparent Kd, MS2 coat protein; higher = weaker binding; RNA-MaP array; FMN 200 µM where present. In a few lines:
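Designs on Illumina sequencing-chip clusters, transcribed by stalled E. coli RNA polymerase, were exposed to SNAP-549-labelled MS2 coat protein in doubling steps from 0.7 or 1.5 nM up to 3 µM, without and then with constant ligand. The buffer held 100 mM Tris-HCl pH 7.5, 80 mM KCl, 4 mM MgCl2, BSA, DTT, yeast tRNA and Tween-20. Apparent Kd values are medians of filtered per-cluster binding-curve fits to green signal normalised to red-channel RNA signal and control-cluster median Fmax.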

The mark [1] stands for this setting: designed as: OFF switch for flavin mononucleotide, no ligand.
The mark [2] stands for this setting: ligand present: flavin mononucleotide, designed as: OFF switch for flavin mononucleotide.
Setting [3] is: designed as: ON switch for flavin mononucleotide, no ligand.
Where [4] appears, read: ligand present: flavin mononucleotide, designed as: ON switch for flavin mononucleotide.

On to “AGUCGGAGCAGAGGAUAUUACAUGAGGAUCACCCAUGUAUGAACCAAUAGCUGGAAACAGCAAUGUAAGAAGGCUGCUCCGACA”, for which the apparent Kd (usually a dissociation constant that holds for the conditions of the assay) worked out at 37.6 nM under setting [1] and 426 nM under setting [2].

In the case of “AGUGCGUAUGUGAGGAUAUGCUGGUCCUUGGAUCGGCAGAAGGCACAUGAGGAUCACCCAUGUGGUGUCGUACU”, the “apparent Kd” value by setting is: under setting [1], 381 nM; under setting [2], 20 nM.

As for “UUAAAUCAUGUAGGAUAUGCGUGGAGAAACUAUGCAGAAGGACAUGAGGAUCACCCAUGUGCUUCCGUCUGCGUACAGAUGGUA”, the “apparent Kd” value runs as follows: under setting [1], 26.3 nM; under setting [2], 156 nM.

Take “UCUAGACAUGAGGAUCACCCAUGUGAGGAUAUGAUGCGAUCGUCGAAAGACGAUAGCAUCAGAAGGCACGUAUG”: the “apparent Kd” value was 65.1 nM under setting [1] and 113 nM under setting [2].

As to “CGGGCGCGAGUAGGAUAUGUAUAUUUGCCGGGUCCGUGAUCACAUGAGGAUCACCCAUGUGGUAAGCAGAAGGAUUCGGUCCGA”, the “apparent Kd” value by setting is: under setting [1], 6.04 nM; under setting [2], 7.8 nM.

As to “AGCUGUGGCCGAGGAUAUCUAAUAAUCCCAACCGAAAUAUAAUCGGACAUGAGGAUCACCCAUGUAGAGAAGGCGGUCUCAGCA”, the “apparent Kd” value was determined as 143 nM under setting [1] and 307 nM under setting [2].

“CGCACUAUACAUGAGGAUCACCCAUGUUAAUAUGAGAUAGUCAGAAGGCAUUGUAUGAGAAAUUAUGAGGAUAUGAAUAGUGCG”: the “apparent Kd” value under setting [3] was 106 nM and the “apparent Kd” value under setting [4] was 32.8 nM.

In the case of “GUGACGAUGUAAGGAUAUGCAGUGGAUAACACUGCAGAAGGUACAUGAGGAUCACCCAUGUAACUCUAAUAAUAAUAACGUCAC”, the “apparent Kd” value under setting [1] amounted to 12.1 nM and the “apparent Kd” value under setting [2] was determined as 17 nM.

On to “UCUCUUCUGUAGAAGGCCCAACUUGUGAAGGCAACGAUGCUAUAGAAGUAGGGAGGAUAUACAUGAGGAUCACCCAUGUAGGAA”, for which the “apparent Kd” value amounted to 9.28 nM under setting [1] and 13.4 nM under setting [2].

“AGCAUGUUUACAUGAGGAUCACCCAUGUUUUUUUAGGAUAUCAGAAGGUACAAUUUGUGUUAGAGUAAGGAUAUGAUAUAUGCG”: the “apparent Kd” value runs as follows: under setting [3], 12.6 nM; under setting [4], 8.88 nM.

Turning to “CGCUACGUUUCGUAGCAGCUAGGUGAGGAUAUUCAAUUUUUCACAUGAGGAUCACCCAUGUAUGUGAAGAAGGCGCCUAGAAAG”, the “apparent Kd” value by setting is: under setting [3], 11.8 nM; under setting [4], 5.64 nM.

Turning to “UUACUCAUGUAAGGAUAUGCAGCCGAAACGGCUGCAGAAGGUACUAAAAUACAUGAGGAUCACCCAUGUCUUUUUAAUUUAGAU”, the “apparent Kd” value runs as follows: under setting [3], 75.5 nM; under setting [4], 47.6 nM.

For the sequence “UGCCGUAGAGGAUAUACAUUGAAUUUGAUUCAUGUAAAACUACAUGAGGAUCACCCAUGUAGAAGGCUAUGGCU”, the “apparent Kd” value was determined as 17.9 nM under setting [1] and 34.4 nM under setting [2].

As to “UGGUAACAUGAGGAUCACCCAUGUCAAGAGAAUCAAGGAUAUGGUAAGUAAUAAGAGAAUCUAGAAGGUGAAGUUG”, the “apparent Kd” value under setting [3] turned out to be 96.2 nM and the “apparent Kd” value under setting [4] is 69.1 nM.

Take “UUUAGUUCAGGAUAUGUAGAUUUUAACAUGAGGAUCACCCAUGUAGAUCCUGAAUUAACUACAGAAGGGAACAUUU”: the “apparent Kd” value reads like this: under setting [1], 19.8 nM; under setting [2], 88.6 nM.

For the sequence “GCGUCAGAAUUAAUUGUGACAAGCAGAAGGCUAUAUCUUAUGUUAGACAUGAGGAUCACCCAUGUAGAGGAUAUGCAGUUACAC”, the “apparent Kd” value was 7.87 nM under setting [1] and 14.2 nM under setting [2].

“UCGUACAUUCGAGGAUAUCGGUGAUUAAUAAUACGAGAAGGCGAUUUAAGGCAUAAAGCCUUAGACAUGAGGAUCACCCAUGUA”: the “apparent Kd” value was determined as 107 nM under setting [3] and 70.5 nM under setting [4].

“GCUACUACAUGAGGAUCACCCAUGUAUCCGUAGCGGGCCGCACAGGAUAUCAACCUCGGAAGAGGUGAGAAGGGUGAUACUCAU”: the “apparent Kd” value by setting is: under setting [3], 23.2 nM; under setting [4], 38.1 nM.

Regarding “GGUUAGGACAGAGGAUAUACGUGCUAGAGAUACUAGCAAAAUUUCCUCACAUGAGGAUCACCCAUGUAGAAGGCUGUCCUAUCG”, the “apparent Kd” value runs as follows: under setting [1], 16.4 nM; under setting [2], 434 nM.

Regarding “AAUCUUUUUAUGGGAUUAGAAUAUGAGGAUAUCAUUUGUUUAUACAUGAGGAUCACCCAUGUUUCUGAGAAGGCAUAUAUAAUA”, the “apparent Kd” value by setting is: under setting [3], 44.6 nM; under setting [4], 10.2 nM.

Take “AUAAAUAAGCAAGGAUAUUGUUUAAAUAAAUAACAAGAAGGUGCAGUUAAUUUCUCAAAACAUGAGGAUCACCCAUGUAUUUAA”: the “apparent Kd” value by setting is: under setting [3], 42.4 nM; under setting [4], 21.8 nM.

Take “CAAAGUAGCACAGGAUAUCAUACAUGAGGAUCACCCAUGUCAAGAAGCAAAUGAGAAGGGUGCAGACGGUGUUGGAGCGGUUGC”: the “apparent Kd” value runs as follows: under setting [3], 68.6 nM; under setting [4], 7.02 nM.

With “GUGUAGUGAGGAUAUACAUGAGGAUCACCCAUGUGAAUAAGAUAGAAUAAGAUAAAGUGUAGAAGGUAUAGUGU”, the “apparent Kd” value by setting is: under setting [1], 53.2 nM; under setting [2], 35.3 nM.

As to “AUUUUAAAGGGAGGAUAUACAUGAGGAUCACCCAUGUAAACGUGAGGAUCACCCAUGUAAACAAUGUAGAAGGCCUAUAUCUAU”, the “apparent Kd” value was found to be 86 nM under setting [1] and 74.1 nM under setting [2].

Regarding “GAUUUACAUGAGGAUCACCCAUGUGAGGAUAUGGAAUGGCUCAUUGUCUGAUUUCCUUCUAGAAGGCACAUCUU”, the “apparent Kd” value is, setting by setting: under setting [1], 43.7 nM; under setting [2], 51 nM.

Take “AACGCGUCAGGAUAUAGCGAAACUUAGGUAGUACAACCAUACUAGAAGGGACAUGAGGAUCACCCAUGUGGGUA”: the “apparent Kd” value reads like this: under setting [1], 209 nM; under setting [2], 104 nM.

Regarding “AAGUAUAGAGGAUAUAGUAGUUACAACAUGAGGAUCACCCAUGUUCUUCAUAACGUAGUUCUAGAAGGCUGAUAAA”, the “apparent Kd” value by setting is: under setting [1], 183 nM; under setting [2], 271 nM.

Regarding “GUAGCAUACCAAGGAUAUUCAUAUAAUAAGUAAACAUGAGGAUCACCCAUGUAGCGAGAGCCUUGGGAGAAGGUGGAAUGCUAC”, the “apparent Kd” value was 58.7 nM under setting [3] and 46.7 nM under setting [4].

For the sequence “UUAUACGUUGAGGAUAUGUUAUUUAGUAUAGUUACAGAAGGCGAUACAUGAGGAUCACCCAUGUUUAUGGGCAU”, the “apparent Kd” value under setting [1] was determined as 196 nM and the “apparent Kd” value under setting [2] was found to be 153 nM.

Consider “CGGAAAAGGUAGGAUAUGCUAGACGAAAGUCUAGCAGAAGGACCUACAUGAGGAUCACCCAUGUGUCCAAUCCG”, for which the “apparent Kd” value runs as follows: under setting [1], 56.3 nM; under setting [2], 24.7 nM.

Turning to “GGAUGACAAAGUCAUCCUAUUCGAACAUGAGGAUCACCCAUGUAGGAUAUGCUACACAAAGUGUAGCAGAAGGACAUGUGCUUU”, the “apparent Kd” value came out at 33.8 nM under setting [1] and 171 nM under setting [2].

Turning to “UAUUUUGAAGUAGGAUAUCAACACACAUGAGGAUCACCCAUGUUAGAUGUGGAUGUUGUAUGUUAUGAGAAGGACUUCGAUUCG”, the “apparent Kd” value came to 20.6 nM under setting [1] and 76.4 nM under setting [2].

On to “UUAAUUUGAUGAUAUUAUGAUAUUAGAAGGCUGUACAUGUUGAUACAUGAGGAUCACCCAUGUAUAGAGGAUAUAGACAAUUUU”, for which the “apparent Kd” value runs as follows: under setting [1], 27.8 nM; under setting [2], 57.3 nM.

In the case of “GGGUUUGGUGUGAGGAUAUCGGGCCCGAAAGGGUUUGAGAAGGCACAUGAGGAUCACCCAUGUAAGCCGGGCCC”, the “apparent Kd” value is, setting by setting: under setting [1], 22.8 nM; under setting [2], 17.2 nM.

With “CGUAGGAUCCAGAAGGCAUGAAACAUGAGGAUCACCCAUGUCAAAGACAUGAGGAUAUGGAUCCUACGAAAAGUGCGAAAGCAC”, the “apparent Kd” value came to 4.1 nM under setting [3] and 3.15 nM under setting [4].

As for “CCCUCAACAUGAGGAUCACCCAUGUAGGAUAUCGCUAUUGUAAUCAUGAAACAUGAUUACAAUAGCGAGAAGGACAUAUGUGGG”, the “apparent Kd” value under setting [1] was 106 nM and the “apparent Kd” value under setting [2] was 49.8 nM.

As to “CUUUUGUGAGGAUAUUAGUAGUAAAUAAAUUAAAUUACUACUGAGAAGGCACAUGAGGAUCACCCAUGUUCCUC”, the “apparent Kd” value came to 31.3 nM under setting [1] and 243 nM under setting [2].

As for “AUGGACGUCGUAGGAUAUGUAGGAUUCUCGUACAUGAGGAUCACCCAUGUUGACGUCGAGGACGGACAGAAGGGCGGUGUCUAU”, the “apparent Kd” value runs as follows: under setting [3], 64.6 nM; under setting [4], 9.38 nM.

As for “AUGAGUAAAGCAGGAUAUCUAUUGUCUCUGUAACAUGAGGAUCACCCAUGUAGAGAAGGGCUUAGUCAUACUCUUCGGAGUUGA”, the “apparent Kd” value reads like this: under setting [1], 7.27 nM; under setting [2], 9.55 nM.

As to “AAUUAAUUGUAGAAGGUACUUAAUUAUGUUAUGUAAGGAUAUACGUAAUUAUUACGUCUUGUAUGACAUGAGGAUCACCCAUGU”, the “apparent Kd” value worked out at 12.9 nM under setting [3] and 11 nM under setting [4].

Turning to “GGUUGUCAUCGUCAUCCUUUCGGUACAUGAGGAUCACCCAUGUAGGAUAUGCUGCGUUCGAUGUGGCAGAAGGGCGUGUGUGUU”, the “apparent Kd” value turned out to be 22.1 nM under setting [1] and 40.5 nM under setting [2].

Take “UUUUUGUCAGGAUAUGACUAGAUGCACGUUAGUGUGUUUACUUAGAAGGGACAUGAGGAUCACCCAUGUAUUCC”: the “apparent Kd” value is, setting by setting: under setting [1], 28.9 nM; under setting [2], 24.1 nM.

With “AACUCGUCAGGAUAUGCGCGCAGUUACUACGCUUCGCAAUUGCAGAAGGGACAUGAGGAUCACCCAUGUAGAUC”, the “apparent Kd” value reads like this: under setting [1], 34.6 nM; under setting [2], 57.3 nM.

As to “AAGAACUGAGGAUAUGCAAAAGGGAAAGCUGAUCCUCAUCUACAUGAGGAUCACCCAUGUAGAAGGCGGGAAAU”, the “apparent Kd” value reads like this: under setting [1], 49.4 nM; under setting [2], 50.5 nM.

For the sequence “GGGUGCUCACCGCCUUAACAUGAGGAUCACCCAUGUGGAGUGCAGGAUAUACGUCUCUAUCAUACGUAGAAGGGCACCGCGCAG”, the “apparent Kd” value under setting [1] is 5.45 nM and the “apparent Kd” value under setting [2] came out at 5.9 nM.

Turning to “UUUUAGCAAGGAUAUACAUUUUUUUUAUUAUCCUCAUUAUUACAUGAGGAUCACCCAUGUAGAAGGUGCAUUUU”, the “apparent Kd” value under setting [1] worked out at 75.9 nM and the “apparent Kd” value under setting [2] was 81.5 nM.

For “UUUUUCUCAGGAUAUACAUGAGGAUCACCCAUGUAUAUUAGUGAUAAUACAUGGGAAUGUAGAAGGGAGCUCAU”, the “apparent Kd” value was determined as 164 nM under setting [1] and 123 nM under setting [2].

Regarding “GUGGUGGGUUGAGGAUAUUGGUUGUCGUUGUCCCACAUGAGGAUCACCCAUGUGGGUUGUGGUUUUGAGAAGGUUGGUUGCUGG”, the “apparent Kd” value runs as follows: under setting [3], 18.1 nM; under setting [4], 15.9 nM.
